The source made the active and inactive calls. The rule behind the calls is not given here.
How the values were obtained:
[1] = test system: HLF1; assay: Inhibition of H2O2-induced oxidative stress in human HLF1 cells assessed as cell viability at 5 uM pretreated for 24 hrs followed by addition of 300 uM H2O2 for 2.5 hrs; format: functional, cell-based
Summary of the method: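 HFL-1 embryonic lung fibroblasts in DMEM/10% FBS, fed about 16 h before assay; 10⁴ cells seeded, 24 h later given compound in DMSO or DMSO alone for 24 h. Then 300 μM H2O2 for 2.5 h with compound still present, PBS wash, 5-day recovery in complete medium. Cells counted in triplicate with a Coulter counter; at least two experiments.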

[2] = test system: Caenorhabditis elegans; assay: Antiaging activity in Caenorhabditis elegans Bristol isolate N2 assessed as lifespan; format: functional, organism-based
Summary of the method: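 C. elegans N2 hermaphrodites, egg-lay synchronized, moved at L4 (80-120 per condition) onto UV-killed OP50/NGM plates carrying compound in DMSO diluted in M9, or DMSO alone; 20 °C, new plates every 2 days, exposure lifelong. Day 1 adult = t0. Scored daily for touch-provoked movement and pharyngeal pumping until death. Kaplan–Meier curves, log-rank test; repeated at least twice.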

[3] = test system: HLF1; assay: Inhibition of H2O2-induced oxidative stress in human HLF1 cells assessed as increase in cell viability at 2 to 5 uM pretreated for 24 hrs followed by addition of 300 uM H2O2 for 2.5 hrs; format: functional, cell-based
[4] = test system: Caenorhabditis elegans; assay: Antiaging activity in Caenorhabditis elegans Bristol isolate N2 assessed as lifespan at 10 uM; format: functional, organism-based
[5] = test system: Caenorhabditis elegans; assay: Antiaging activity in Caenorhabditis elegans Bristol isolate N2 assessed as increase in lifespan at 1 uM (reference value: 15 +/- 0.85%); format: functional
[6] = test system: Caenorhabditis elegans; assay: Antiaging activity in Caenorhabditis elegans Bristol isolate N2 assessed as increase in lifespan at 10 uM (reference value: 15 +/- 0.85%); format: functional
[7] = test system: Caenorhabditis elegans; assay: Antiaging activity in Caenorhabditis elegans Bristol isolate N2 assessed as increase in lifespan at 20 uM (reference value: 15 +/- 0.85%); format: functional

Row | Structure (SMILES) | inhibition [1] | Activity [2] | other results
1 | CCCc1cc(-c2ccc(O)cc2)no1 | inactive | inactive | 
2 | OCc1cc(-c2ccc(O)cc2)no1 | inactive | inactive | 
3 | O=c1c(O)c(-c2ccc(O)c(O)c2)oc2cc(O)cc(O)c12 |  |  | Activity [3]: Active; Activity [4]: inactive
4 | COc1c(C)c(C)c2c(c1C)CCC(C)(COCc1cc(-c3ccc(O)cc3)no1)O2 (stereo unspecified) | inactive | inactive | 
5 | Oc1ccc(-c2cc(-c3ccccc3)on2)cc1 | inactive | inactive | 
6 | Cc1c(C)c2c(c(C)c1O)C=CC(C)(COCc1cc(-c3ccc(O)cc3)no1)O2 (stereo unspecified) |  |  | Activity [3]: Active; ILS at 1 µM [5]: 18%; ILS at 10 µM [6]: 18%; ILS at 20 µM [7]: 20%
7 | Cc1c(C)c2c(c(C)c1O)C=CC(C)(COCc1cc(-c3ccc(F)cc3)no1)O2 (stereo unspecified) | inactive | inactive | 

— ChEMBL document CHEMBL3352704, “Microwave-assisted synthesis of 3,5-disubstituted isoxazoles and evaluation of their anti-ageing activity” (2014)
